Values after ≈ are worked out from the molar mass of the structure shown.
Assays:
[1] = PK and brain distribution after single iv dose; type: in vivo, mice (male C57Bl/6J); settings: male mice
[2] = biological target: MMP-9; settings: cited from earlier work
[3] = tested on: HepG2 cells; assay: XTT cytotoxicity assay; type: cell-based
Summary of the method: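 XTT viability in HepG2 cells, run in triplicate, with IC50 obtained by curve fitting.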

[4] = tested on: red blood cells (horse whole blood); assay: Hemolysis of red blood cells; type: cell-based; settings: up to concentrations of 160 μM; 37 °C, 1 h
Summary of the method: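 Horse whole-blood RBCs were pelleted at 7 000g and washed three times in 0.1 M PBS. Test compound, from DMSO stock, was incubated with RBCs in PBS at final 5–160 μM for 1 h at 37 °C, in duplicate. Controls were Triton X-100 (positive) and DMSO/PBS (negative). Samples were spun at 13 000g, supernatant absorbance was read at 541 nm, and IC50 was calculated from the plotted data.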

[5] = Water solubility determination; type: physicochemical; settings: saturated solution in water
Summary of the method: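 A saturated solution of test compound in water was centrifuged. The supernatant was quantified by UPLC with UV detection at 245 nm against calibration curves from known concentrations. The relative value compares the solubilities of the two compounds measured this way.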

[6] = tested on: cortical lesion after controlled cortical impact; settings: TBI mice; routes of administration and dose regimens different; cited from earlier work
[7] = 2 after single iv dose of 2 (6.3 mg/kg), plasma
[8] = 2 in brain after single iv dose of 2 (6.3 mg/kg)
[9] = 2 in brain after single iv dose of 3 (7.8 mg/kg)
[10] = 2 in plasma after single iv dose of 2 (6.3 mg/kg)
[11] = 2 in plasma after single iv dose of 3 (7.8 mg/kg)

For `O=S(=O)(CC1CS1)c1ccc(Oc2ccc(O)cc2)cc1` (centres unmarked) [Compound 2, p-hydroxy SB-3CT], the brainAUC/plasmaAUC ([1]; 2 after single iv dose of 2 (6.3 mg/kg)) was 1.2, the CL [1, 7] was 105 mL/min/kg and the Vd [1, 7] was 0.850 L/kg. The brainAUC/plasmaAUC ([1]; 2 after single iv dose of 3 (7.8 mg/kg)) was 0.53, the AUC0-last [1, 8] was 232 pmol·min/mg and the “AUC0-∞” value [1, 8] was 235 pmol·min/mg. The t1/2α [1, 8] was 3.0 min, the t1/2β [1, 8] was 49 min and the AUC0-last [1, 9] was 26 pmol·min/mg. For the same compound, the “AUC0-∞” value [1, 9] was 27 pmol·min/mg, the t1/2α [1, 9] was 3.1 min and the t1/2β [1, 9] was 8.3 min. For the same compound, the AUC0-last [1, 10] was 189 µM·min, the “AUC0-∞” value [1, 10] was 195 µM·min and the t1/2α [1, 10] was 3.4 min. The t1/2β [1, 10] was 45 min, the AUC0-last [1, 11] was 49 µM·min and the “AUC0-∞” value [1, 11] was 49 µM·min. For the same compound, the t1/2α [1, 11] was 3.0 min, the t1/2β [1, 11] was 6.5 min and the Ki ([2]; MMP-9) was 0.16 ± 0.08 µM. The IC50 [3] was 114 ± 1 µM, the “hemolysis of red blood cells” value [4] was “not observed” and the aqueous solubility [5] was 22.2 µg/mL (≈ 68.9 µM).

In the case of `O=S(=O)(CC1CS1)c1ccc(Oc2ccccc2)cc1` (centres unmarked) [SB-3CT], the “reduction in brain damage” value [6] is listed as 14%.

For “TIMP-1: tissue inhibitor of matrix metalloproteinase-1”, the residence time ([2]; time the inhibitor remains complexed with the target) is given as 7.9 min.
